Results taken from ChEMBL document CHEMBL1128338, “Synthesis and activity of some antimalarial bisquinolines” (J Med Chem, 1995).

Key:
[1] = Resistance index as the ratio of IC50 value against K1 to that of D10 strains.; type: functional
Procedure, shortened: (§1)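 Ratio of IC50 against the CQ-resistant strain (FAC8 or K1) to IC50 against CQ-sensitive D10. IC50s from 4-day growth assays at c. 1% parasitemia, 2% hematocrit, daily drug-medium replacement, duplicate growth curves.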

[2] = tested on: Plasmodium falciparum; assay: In vitro inhibition of chloroquine-sensitive Plasmodium falciparum D-10; type: functional, organism-based
Procedure, shortened: (§2)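 P. falciparum blood-stage cultures plated at c. 1% parasitemia, 2% hematocrit, exposed to a range of drug concentrations (compounds from 30 mM DMSO stocks; final DMSO <0.1%). Incubated 4 days with daily replacement of drug-containing medium. Growth curves run in duplicate; IC50 taken as concentration giving 50% growth inhibition.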

[3] = tested on: Plasmodium falciparum; assay: In vitro inhibition chloroquine-resistant Plasmodium falciparum K1; type: functional, organism-based; procedure, shortened: as §2
[4] = tested on: Plasmodium falciparum; assay: In vitro inhibition of chloroquine-resistant Plasmodium falciparum FAC8; type: functional, organism-based; procedure, shortened: as §2
[5] = Resistance index as the ratio of IC50 value against FAC8 to that of D10 strains.; type: functional; procedure, shortened: as §1

| Structure (SMILES) | Resistance index [1] | IC50 [2] [nM] | IC50 [3] [nM] | IC50 [4] [nM] | Resistance index [5] |
| --- | --- | --- | --- | --- | --- |
| CCN(CC)CCCC(C)Nc1ccnc2ccc(NC(=O)CCCCCCC(=O)Nc3ccc4nccc(NC(C)CCCN(CC)CC)c4c3)cc12 (stereo not given) | 1.5 | 5000 | 7400 | 5200 | 1 |
| CCN(CC)CCCC(C)Nc1ccnc2c(NC(=O)C(=O)Nc3cccc4c(NC(C)CCCN(CC)CC)ccnc34)cccc12 (stereo not given) | 1.7 | 1300 | 2300 | 1900 | 1.4 |
| CCN(CC)CCCC(C)Nc1ccnc2ccc(NC(=O)C(=O)Nc3ccc4nccc(NC(C)CCCN(CC)CC)c4c3)cc12 (stereo not given) | 0.8 | 2600 | 2200 | 1800 | 0.7 |
| CCN(CC)CCCC(C)Nc1ccnc2ccc(NC(=O)CCCCC(=O)Nc3ccc4nccc(NC(C)CCCN(CC)CC)c4c3)cc12 (stereo not given) | 1.7 | 9600 | 15900 | 10300 | 1.1 |
| CCN(CC)CCCC(C)Nc1ccnc2c(NC(=O)CCCCCCCCC(=O)Nc3cccc4c(NC(C)CCCN(CC)CC)ccnc34)cccc12 (stereo not given) | 1.1 | 260 | 290 | 310 | 1.2 |
| CCN(CC)CCCC(C)Nc1ccnc2c(NC(=O)CCCCC(=O)Nc3cccc4c(NC(C)CCCN(CC)CC)ccnc34)cccc12 (stereo not given) | 1.8 | 130 | 230 | 120 | 0.9 |
| CCN(CC)CCCC(C)Nc1ccnc2c(NC(=O)CCCCCCC(=O)Nc3cccc4c(NC(C)CCCN(CC)CC)ccnc34)cccc12 (stereo not given) | 1.6 | 380 | 600 | 350 | 0.9 |
| CCN(CC)CCCC(C)Nc1ccnc2c(NC(=O)CCC(=O)Nc3cccc4c(NC(C)CCCN(CC)CC)ccnc34)cccc12 (stereo not given) | 5 | 500 | 2500 | 1200 | 2.2 |
| CCN(CC)CCCC(C)Nc1ccnc2ccc(NC(=O)CCCCCCCCC(=O)Nc3ccc4nccc(NC(C)CCCN(CC)CC)c4c3)cc12 (stereo not given) | 1.5 | 5700 | 8400 | 3800 | 0.7 |
